We go through one molecule from ChEMBL document CHEMBL3779820, “Discovery of a Novel Inhibitor of Histone Lysine-Specific Demethylase 1A (KDM1A/LSD1) as Orally Active Antitumor Agent” (J Med Chem, 2016).

For data set [1], the target named is Lysine-specific histone demethylase 1A (Homo sapiens) (UniProt O60341). The experiment in a line: Inhibition of KDM1A in human NB4 cells assessed as increase in GFI1B mRNA expression at biochemical IC50 measured after 24 hrs by RT-PCR analysis relative to control. Format: cell-based. Particulars: NB-4.
A short description of data set [2]: Antitumor activity against 129SvEv mouse APL blast cells implanted in nonirradiated 129SvEv mouse assessed as increase in survival of leukemic mouse at 27 mg/kg, po administered for 5 days per week for 2 weeks by Kaplan-Meier plot analysis relative to vehicle control. It is filed as functional. An outline of the steps: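 Gavage in 40% PEG 400 in 5% glucose began once peripheral-blood blasts appeared (about day 10). Survival analysed by Kaplan–Meier versus vehicle. Separate arm for GFI1B: spleen cells taken after 3 days of dosing, qRT-PCR normalized to TBP.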

For the next data set, the target named is LSD1/CoREST complex (Homo sapiens, UniProt O60341). The experiment in a line: Inhibition of human recombinant KDM1A/CoREST expressed in Escherichia coli using mono-methylated H3-K4 peptide as substrate assessed as H2O2 release preincubated for 15 mins followed by substrate addition measured for 12 mins by fluorescence-based microplate reader analysis. An outline of the steps: (§1)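 Human recombinant KDM1A/CoREST, KDM1B, MAO A and MAO B used as enzyme sources; compounds incubated with the enzyme and results expressed as IC50.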

For data set [3], the target named is T1, Amine oxidase [flavin-containing] A (Homo sapiens, UniProt P21397).
T1 sequence (P21397 whole entry): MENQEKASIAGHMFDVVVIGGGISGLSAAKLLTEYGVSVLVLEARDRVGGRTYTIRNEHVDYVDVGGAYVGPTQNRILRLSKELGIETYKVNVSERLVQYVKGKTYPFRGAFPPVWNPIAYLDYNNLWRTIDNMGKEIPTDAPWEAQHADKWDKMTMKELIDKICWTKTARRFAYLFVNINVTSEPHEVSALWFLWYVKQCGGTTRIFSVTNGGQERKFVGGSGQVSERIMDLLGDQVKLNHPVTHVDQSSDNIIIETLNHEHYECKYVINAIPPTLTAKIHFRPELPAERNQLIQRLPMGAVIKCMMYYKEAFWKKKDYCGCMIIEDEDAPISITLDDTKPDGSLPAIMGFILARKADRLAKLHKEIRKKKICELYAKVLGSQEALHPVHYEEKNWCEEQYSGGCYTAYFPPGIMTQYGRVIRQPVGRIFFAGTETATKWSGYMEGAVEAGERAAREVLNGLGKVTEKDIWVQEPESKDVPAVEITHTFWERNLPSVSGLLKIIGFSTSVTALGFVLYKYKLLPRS
Put plainly: Inhibition of human recombinant MAOA expressed in Pichia pastoris preincubated for 15 mins measured after 30 mins by bioluminescent-coupled assay. Put shortly: as §1

The target of data set [4] is T2, Amine oxidase [flavin-containing] B (Homo sapiens, UniProt P27338).
T2 sequence (P27338 whole entry): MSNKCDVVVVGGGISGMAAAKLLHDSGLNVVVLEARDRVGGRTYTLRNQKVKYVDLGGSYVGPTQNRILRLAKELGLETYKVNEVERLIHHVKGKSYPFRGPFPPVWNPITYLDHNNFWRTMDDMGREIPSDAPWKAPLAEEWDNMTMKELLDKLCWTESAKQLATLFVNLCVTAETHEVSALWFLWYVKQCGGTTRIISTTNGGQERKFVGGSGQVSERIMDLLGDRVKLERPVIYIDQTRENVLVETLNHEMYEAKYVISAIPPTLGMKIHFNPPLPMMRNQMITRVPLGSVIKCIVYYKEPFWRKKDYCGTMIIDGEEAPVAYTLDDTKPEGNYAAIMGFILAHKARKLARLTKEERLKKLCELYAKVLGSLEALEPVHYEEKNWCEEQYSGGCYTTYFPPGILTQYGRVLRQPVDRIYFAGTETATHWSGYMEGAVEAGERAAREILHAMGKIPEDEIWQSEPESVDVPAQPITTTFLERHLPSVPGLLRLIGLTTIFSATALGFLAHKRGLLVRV
The experiment in a line: Inhibition of human recombinant MAOB expressed in Pichia pastoris preincubated for 15 mins measured after 30 mins by bioluminescent-coupled assay. Put shortly:
as §1

Data set [5] concerns the target T3, Lysine-specific histone demethylase 2 (Homo sapiens, UniProt Q8NB78).
T3 sequence (Q8NB78 whole entry): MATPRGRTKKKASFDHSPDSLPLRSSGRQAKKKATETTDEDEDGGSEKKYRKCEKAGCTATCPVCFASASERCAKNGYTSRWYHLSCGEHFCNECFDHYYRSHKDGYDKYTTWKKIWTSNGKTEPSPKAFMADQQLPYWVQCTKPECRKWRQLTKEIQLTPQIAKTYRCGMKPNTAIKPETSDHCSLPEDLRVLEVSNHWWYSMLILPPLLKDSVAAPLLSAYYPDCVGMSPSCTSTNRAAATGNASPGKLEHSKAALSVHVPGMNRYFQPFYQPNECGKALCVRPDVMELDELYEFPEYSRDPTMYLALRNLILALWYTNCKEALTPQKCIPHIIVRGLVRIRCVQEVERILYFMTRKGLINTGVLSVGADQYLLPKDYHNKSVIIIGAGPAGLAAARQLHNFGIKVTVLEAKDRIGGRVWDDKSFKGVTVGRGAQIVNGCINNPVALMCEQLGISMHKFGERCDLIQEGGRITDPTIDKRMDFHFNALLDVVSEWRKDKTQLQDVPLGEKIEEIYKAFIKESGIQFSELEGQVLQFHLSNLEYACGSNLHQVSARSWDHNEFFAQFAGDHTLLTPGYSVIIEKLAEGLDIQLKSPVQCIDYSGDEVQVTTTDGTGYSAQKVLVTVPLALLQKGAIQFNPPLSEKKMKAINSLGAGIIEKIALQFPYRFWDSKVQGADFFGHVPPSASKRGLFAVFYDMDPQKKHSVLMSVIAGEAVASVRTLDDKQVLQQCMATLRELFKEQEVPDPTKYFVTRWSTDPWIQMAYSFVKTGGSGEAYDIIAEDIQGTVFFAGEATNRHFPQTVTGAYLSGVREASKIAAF
Put plainly: Inhibition of KDM1B (unknown origin).

Data set [6] has as its target Lysine-specific histone demethylase 1A (Homo sapiens) (UniProt O60341). The experiment in a line: Inhibition of KDM1A in human NB4 cells assessed as increase in CD11b mRNA expression at biochemical IC50 measured after 24 hrs by RT-PCR analysis relative to control. Particulars: NB-4. It is filed as cell-based.
Data set [7] can be described thus: Anticlonogenic activity against human THP1 cells assessed as inhibition of colony formation of cells at 0.5 uM measured after 13 days relative to control. Format: functional. To be noted: THP-1, […]. Put shortly: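 THP-1 cells (RPMI, 10% FBS, 2 mM L-glutamine, 37°C, 5% CO2) plated at 250 cells/plate in enriched methylcellulose medium with compound at 0.5 µM for 13 days.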

Data set [8] relates to THP-1. Put plainly: Induction of differentiation of human THP1 cells assessed assessed as alteration in morphology of colonies after 13 days by May Grunwald-Giemsa staining based assay. Format: functional, cell-based. Put shortly:
(§2)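 THP-1 cells cultured 13 days in semisolid methylcellulose with compound at 0.5 µM; colony morphology imaged, and cells recovered at end of culture examined as May Grunwald-Giemsa-stained cytospin preparations.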

A short description of data set [9]: Cmax in CD1 mouse at 5 mg/kg, iv administered as single dose. Format: ADME, organism-based. Also on record: dose 5 mg/kg, route intravenous. Particulars: in vivo. An outline of the steps: (§3)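 Single dose to CD1 mice: 5 mg/kg iv in 5% glucose with 10% tween 80, or 15 mg/kg orally in 5% glucose with 40% PEG. Plasma parameters derived from concentration–time profiles.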

Data set [10] is described as follows: Half life in CD1 mouse at 5 mg/kg, iv administered as single dose. Format: ADME, organism-based. To be noted: in vivo. An outline of the steps:
as §3

Data set [11] in a line: AUC (0 to infinity) in CD1 mouse at 5 mg/kg, iv administered as single dose. Particulars: in vivo. Also on record: dose 5 mg/kg, time infinity, route intravenous. It is filed as ADME, organism-based. An outline of the steps:
as §3

A short description of data set [12]: Clearance in CD1 mouse at 5 mg/kg, iv administered as single dose. Particulars: in vivo. It is filed as ADME, organism-based. Put shortly: as §3
Data set [13] deals with Mus musculus. Put plainly: Terminal volume of distribution in CD1 mouse at 5 mg/kg, iv administered as single dose. Format: ADME, organism-based. Particulars: in vivo. An outline of the steps: as §3
The nature of data set [14]: Tmax in CD1 mouse at 15 mg/kg, po administered as single dose. It is filed as ADME, organism-based. Particulars: in vivo. Put shortly: as §3
Data set [15] can be described thus: Cmax in CD1 mouse at 15 mg/kg, po administered as single dose. It is filed as ADME, organism-based. Also on record: dose 15 mg/kg, route oral. To be noted: in vivo. An outline of the steps:
as §3

Data set [16] can be described thus: AUC (0 to infinity) in CD1 mouse at 15 mg/kg, po administered as single dose. Format: ADME, organism-based. Also on record: dose 15 mg/kg, time infinity, route oral. Particulars: in vivo. An outline of the steps:
as §3

Data set [17] is described as follows: Oral bioavailability in CD1 mouse at 15 mg/kg administered as single dose. To be noted: in vivo. It is filed as ADME, organism-based. Put shortly: as §3
The subject of data set [18] is THP-1. Put plainly: Induction of differentiation of human THP1 cells after 13 days by cytospin assay. Format: functional, cell-based. An outline of the steps:
as §2

Data set [19] concerns Mus musculus. The experiment in a line: Toxicity in nonirradiated 129SvEv mouse implanted with 129SvEv mouse APL blast cells assessed as change in body weight at 27 mg/kg, po administered for 5 days per week for 2 weeks measured during compound dosing. It is filed as organism-based. Particulars: in vivo.
The nature of data set [20]: Anticlonogenic activity against 129sv mouse APL blast cells assessed as inhibition of colony formation of cells at 0.25 uM measured after 7 days relative to control. It is filed as functional. Particulars: 168 h.

What is called pIC50 is the negative decadic logarithm of the IC50, by convention in mol/L. The term inhibition denotes the relative decrease from the control value, in per cent. The Cmax is the maximum level reached in the sampled fluid or tissue. The half-life is the time in which the quantity being followed falls by half. Lower therefore signals fast loss. The AUC(0-inf) is the area under the concentration-time curve extrapolated to infinity. A high value points to more exposure. A word on the clearance: it is the rate of elimination divided by the concentration. A word on the Tmax: it is the time at which the peak concentration occurs. By bioavailability is commonly meant dose-corrected exposure relative to a reference, in per cent.

The structures appear in SMILES notation. pIC50: −log10 of the molar value. Calls of active or inactive are those of the source. The calls are words filed in the database; no cut-off is given here.

In the case of `Cl.N[C@@H]1C[C@H]1c1ccc(NC(=O)c2cccc(N3CCOC3=O)c2)cc1` (racemic), the fold change (FC) came out at 4.3 in data set [1] and 2.9 in data set [6]. The Activity in data set [2] is listed as 15%; with Mus musculus [19] it was “Non-toxic”. Moreover, the pIC50 was 7.55 on LSD1/CoREST complex, 7.04 in data set [3], 4.10 in [4] and 4.90 in data set [5]. For the same molecule, in data set [7], the inhibition at 0.5 µM is 51%. In addition, the result in the data set on THP-1 [8] and with THP-1 [18] was Active. For the same molecule, the Cmax in [9] was found to be 3650 nM; in data set [15] it was 1140 nM. The half-life in [10] was 1.92 h. For the same molecule, the figures for the AUC(0-inf) in [11] and in [16] were 4.62 µM·h and 7.12 µM·h, respectively. The same molecule returned a clearance in data set [12] of 49.7 mL/min/kg. In the data set on Mus musculus [13], this molecule returned a Vz/F of 8.45 L/kg. Also, in data set [14], the time to peak (Tmax) is 0.667 h. Besides, the bioavailability in [17] turned out to be 55.8%. Also, the inhibition at 0.25 µM in [20] stood at 79%.
